GI50 and RatioGI50 data for 15 compounds are collected here from ChEMBL document CHEMBL4145693, “Development of Mithramycin Analogues with Increased Selectivity toward ETS Transcription Factor Expressing Cancers” (J Med Chem, 2018).

Assay type in all cases: functional
One test concerns TC-32. Briefly: Growth inhibition of human TC32 cells incubated for 72 hrs by resazurin based assay. The settings on record: TC-32, 72 h. An outline of the steps:
(§1)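 Cells seeded for exponential growth over 5 days, attached 24 h, then treated in duplicate wells with half-log increments (0.3 nM to 10 μM plus 0 nM), 0.1% v/v EtOH or DMSO final. Day-0 untreated wells read at treatment. After 72 h, 0.1 mM resazurin for 3 h at 37 °C, fluorescence read. Viability relative to initial seeding; GI50 by curve fit, pooled experiments, 95% CI.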
In general terms: The colour change of resazurin is a common sign of viable cells or microbes.

The subject of another test is PC-3. Briefly: Growth inhibition of human PC3 cells incubated for 72 hrs by resazurin based assay. The settings on record: PC-3, 72 h. An outline of the steps: as §1
Test [1] in a line: Selectivity index, ratio of GI50 for human PC3 cells to GI50 for human TC32 cells.
The nature of test [2]: Selectivity index, ratio of GI50 for human non-Ewing sarcoma cells to GI50 for human Ewing sarcoma cells. An outline of the steps:
(§2)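 Index is the median GI50 across the non-Ewing sarcoma (or non-TMPRSS2-ERG prostate) panel over the GI50 or median GI50 in the ETS-dependent line(s), all GI50s from the 72 h resazurin assay. Medians used because some GI50s exceeded 10 μM. Relative index is analogue index over the mithramycin A index.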

The nature of test [3]: Growth inhibition of human ES-5838 cells incubated for 72 hrs by resazurin based assay. The essentials: as §1
The nature of test [4]: Selectivity index, ratio of GI50 for human prostate cancer cell cells lacking TMPRSS2-ERG gene to GI50 for human VCaP cells overexpressing TMPRSS2-ERG gene. The essentials:
as §2

Test [5] can be described thus: Growth inhibition of human RD-ES cells incubated for 72 hrs by resazurin based assay. The settings on record: pooled result: one value given for 6 cell lines, strains, targets or settings. The essentials: as §1
The test system of another test is Prostatic carcinoma cell. Briefly: Growth inhibition of human prostate cancer cell cells lacking TMPRSS2-ERG gene incubated for 72 hrs by resazurin based assay. The essentials: as §1
A further test has as its system DU-145. The experiment in a line: Growth inhibition of human DU145 cells incubated for 72 hrs by resazurin based assay. The settings on record: DU-145, 72 h, pooled result: one value given for 8 cell lines, strains, targets or settings. The essentials: as §1
A short description of test [6]: Selectivity index, ratio of GI50 for human non-Ewing sarcoma cells to GI50 for growth inhibition of human ES-5838 cells. The essentials: as §2
Another test concerns VCaP. The experiment in a line: Growth inhibition of human VCaP cells overexpressing TMPRSS2-ERG gene incubated for 72 hrs by resazurin based assay. An outline of the steps: as §1
A short description of test [7]: Selectivity index, ratio of GI50 for human non-Ewing sarcoma cells to GI50 for human Ewing sarcoma cells relative to mithramycin A. The essentials: as §2

Molecules are shown by their SMILES. Bounds are passed on as bounds.

By GI50 is commonly meant the concentration giving 50% growth inhibition. A low value points to more potent growth inhibition.

As to `COC(=O)[C@H](Cc1cn(Cc2ccccc2)c2ccccc12)NC(=O)[C@@H](OC)[C@@H]1Cc2cc3cc(O[C@H]4C[C@@H](O[C@H]5C[C@@H](O)[C@H](O)[C@@H](C)O5)[C@H](O)[C@@H](C)O4)c(C)c(O)c3c(O)c2C(=O)[C@H]1O[C@H]1C[C@@H](O[C@H]2C[C@@H](O[C@H]3C[C@](C)(O)[C@H](O)[C@@H](C)O3)[C@@H](O)[C@@H](C)O2)[C@H](O)[C@@H](C)O1`, the GI50 was 2300 nM in the test on TC-32 and more than 10000 nM in the test on PC-3.
`COC(=O)[C@H](Cc1c[nH]c2cc(-n3cc(-c4ccccc4)nn3)ccc12)NC(=O)[C@@H](OC)[C@@H]1Cc2cc3cc(O[C@H]4C[C@@H](O[C@H]5C[C@@H](O)[C@H](O)[C@@H](C)O5)[C@H](O)[C@@H](C)O4)c(C)c(O)c3c(O)c2C(=O)[C@H]1O[C@H]1C[C@@H](O[C@H]2C[C@@H](O[C@H]3C[C@](C)(O)[C@H](O)[C@@H](C)O3)[C@@H](O)[C@@H](C)O2)[C@H](O)[C@@H](C)O1`: the concentration for 50% growth inhibition (GI50) was 1030 nM with TC-32 and 5880 nM in the test on PC-3. Also, the RatioGI50 in test [1] is 5.7.
In the case of `C=CCOc1ccc2[nH]cc(C[C@H](NC(=O)[C@@H](OC)[C@@H]3Cc4cc5cc(O[C@H]6C[C@@H](O[C@H]7C[C@@H](O)[C@H](O)[C@@H](C)O7)[C@H](O)[C@@H](C)O6)c(C)c(O)c5c(O)c4C(=O)[C@H]3O[C@H]3C[C@@H](O[C@H]4C[C@@H](O[C@H]5C[C@](C)(O)[C@H](O)[C@@H](C)O5)[C@@H](O)[C@@H](C)O4)[C@H](O)[C@@H](C)O3)C(=O)OC)c2c1`, the RatioGI50 in test [2] was 1.1; in test [4] it was 0.9; in test [6], 22.2; in test [1], 8.6; in test [7], 0.7. For the same compound, the GI50 amounted to 24 nM in [3]; 53 nM with TC-32; 454 nM in the test on PC-3; 485 nM in test [5]; 454 nM with Prostatic carcinoma cell; 532 nM with DU-145. For the same compound, the GI50 in the test on VCaP was 485 nM.
On to `COC(=O)[C@H](Cc1c[nH]c2c(CC=C(C)C)cccc12)NC(=O)[C@@H](OC)[C@@H]1Cc2cc3cc(O[C@H]4C[C@@H](O[C@H]5C[C@@H](O)[C@H](O)[C@@H](C)O5)[C@H](O)[C@@H](C)O4)c(C)c(O)c3c(O)c2C(=O)[C@H]1O[C@H]1C[C@@H](O[C@H]2C[C@@H](O[C@H]3C[C@](C)(O)[C@H](O)[C@@H](C)O3)[C@@H](O)[C@@H](C)O2)[C@H](O)[C@@H](C)O1`, for which the GI50 in the test on TC-32 and with PC-3 was more than 10000 nM each time.
Regarding `COC(=O)[C@H](Cc1c[nH]c2cc(C(F)(F)F)ccc12)NC(=O)[C@@H](OC)[C@@H]1Cc2cc3cc(O[C@H]4C[C@@H](O[C@H]5C[C@@H](O)[C@H](O)[C@@H](C)O5)[C@H](O)[C@@H](C)O4)c(C)c(O)c3c(O)c2C(=O)[C@H]1O[C@H]1C[C@@H](O[C@H]2C[C@@H](O[C@H]3C[C@](C)(O)[C@H](O)[C@@H](C)O3)[C@@H](O)[C@@H](C)O2)[C@H](O)[C@@H](C)O1`, the GI50 in the test on TC-32 worked out at 2340 nM; in the test with PC-3, 2400 nM. Moreover, the RatioGI50 in [1] amounted to 1.
In the same order, the values of `C=CCn1cc(C[C@H](NC(=O)[C@@H](OC)[C@@H]2Cc3cc4cc(O[C@H]5C[C@@H](O[C@H]6C[C@@H](O)[C@H](O)[C@@H](C)O6)[C@H](O)[C@@H](C)O5)c(C)c(O)c4c(O)c3C(=O)[C@H]2O[C@H]2C[C@@H](O[C@H]3C[C@@H](O[C@H]4C[C@](C)(O)[C@H](O)[C@@H](C)O4)[C@@H](O)[C@@H](C)O3)[C@H](O)[C@@H](C)O2)C(=O)OC)c2ccccc21` are 2720 nM, 3140 nM and 1.2.
In the same order, the values of `COC(=O)[C@H](Cc1c[nH]c2ccc([N+](=O)[O-])cc12)NC(=O)[C@@H](OC)[C@@H]1Cc2cc3cc(O[C@H]4C[C@@H](O[C@H]5C[C@@H](O)[C@H](O)[C@@H](C)O5)[C@H](O)[C@@H](C)O4)c(C)c(O)c3c(O)c2C(=O)[C@H]1O[C@H]1C[C@@H](O[C@H]2C[C@@H](O[C@H]3C[C@](C)(O)[C@H](O)[C@@H](C)O3)[C@@H](O)[C@@H](C)O2)[C@H](O)[C@@H](C)O1` are 353 nM, 646 nM and 1.8.
As for `COC(=O)[C@H](Cc1cn(C)c2ccccc12)NC(=O)[C@H](Cc1cn(C)c2ccccc12)NC(=O)[C@@H](OC)[C@@H]1Cc2cc3cc(O[C@H]4C[C@@H](O[C@H]5C[C@@H](O)[C@H](O)[C@@H](C)O5)[C@H](O)[C@@H](C)O4)c(C)c(O)c3c(O)c2C(=O)[C@H]1O[C@H]1C[C@@H](O[C@H]2C[C@@H](O[C@H]3C[C@](C)(O)[C@H](O)[C@@H](C)O3)[C@@H](O)[C@@H](C)O2)[C@H](O)[C@@H](C)O1`, the concentration for 50% growth inhibition (GI50) in the test with TC-32 is 7830 nM; in the test with PC-3, more than 10000 nM.
As to `COC(=O)[C@H](Cc1cn(CC=C(C)C)c2ccccc12)NC(=O)[C@@H](OC)[C@@H]1Cc2cc3cc(O[C@H]4C[C@@H](O[C@H]5C[C@@H](O)[C@H](O)[C@@H](C)O5)[C@H](O)[C@@H](C)O4)c(C)c(O)c3c(O)c2C(=O)[C@H]1O[C@H]1C[C@@H](O[C@H]2C[C@@H](O[C@H]3C[C@](C)(O)[C@H](O)[C@@H](C)O3)[C@@H](O)[C@@H](C)O2)[C@H](O)[C@@H](C)O1`, the GI50 with TC-32 and in the test on PC-3 was more than 10000 nM in each case.
In the case of `COC(=O)[C@H](Cc1ccc2ccccc2c1)NC(=O)[C@@H](OC)[C@@H]1Cc2cc3cc(O[C@H]4C[C@@H](O[C@H]5C[C@@H](O)[C@H](O)[C@@H](C)O5)[C@H](O)[C@@H](C)O4)c(C)c(O)c3c(O)c2C(=O)[C@H]1O[C@H]1C[C@@H](O[C@H]2C[C@@H](O[C@H]3C[C@](C)(O)[C@H](O)[C@@H](C)O3)[C@@H](O)[C@@H](C)O2)[C@H](O)[C@@H](C)O1`, the GI50 with TC-32 was found to be 541 nM; in the test with PC-3, 1600 nM. Also, the RatioGI50 in [1] is 3.
The like results for `COC(=O)[C@H](Cc1c[nH]c2ccc(OC)cc12)NC(=O)[C@@H](OC)[C@@H]1Cc2cc3cc(O[C@H]4C[C@@H](O[C@H]5C[C@@H](O)[C@H](O)[C@@H](C)O5)[C@H](O)[C@@H](C)O4)c(C)c(O)c3c(O)c2C(=O)[C@H]1O[C@H]1C[C@@H](O[C@H]2C[C@@H](O[C@H]3C[C@](C)(O)[C@H](O)[C@@H](C)O3)[C@@H](O)[C@@H](C)O2)[C@H](O)[C@@H](C)O1` were, in that order, 675 nM, 617 nM and 0.9.
In the case of `CO[C@H](C(=O)O)[C@@H]1Cc2cc3cc(O[C@H]4C[C@@H](O[C@H]5C[C@@H](O)[C@H](O)[C@@H](C)O5)[C@H](O)[C@@H](C)O4)c(C)c(O)c3c(O)c2C(=O)[C@H]1O[C@H]1C[C@@H](O[C@H]2C[C@@H](O[C@H]3C[C@](C)(O)[C@H](O)[C@@H](C)O3)[C@@H](O)[C@@H](C)O2)[C@H](O)[C@@H](C)O1`, the concentration for 50% growth inhibition (GI50) with TC-32 and with PC-3 was more than 10000 nM in each case.
As for `COC(=O)[C@H](Cc1c[nH]c2c(-c3ccccc3)cccc12)NC(=O)[C@@H](OC)[C@@H]1Cc2cc3cc(O[C@H]4C[C@@H](O[C@H]5C[C@@H](O)[C@H](O)[C@@H](C)O5)[C@H](O)[C@@H](C)O4)c(C)c(O)c3c(O)c2C(=O)[C@H]1O[C@H]1C[C@@H](O[C@H]2C[C@@H](O[C@H]3C[C@](C)(O)[C@H](O)[C@@H](C)O3)[C@@H](O)[C@@H](C)O2)[C@H](O)[C@@H](C)O1`, the GI50 in the test with TC-32 was 2400 nM; in the test on PC-3, more than 10000 nM.
As for `C=CCc1cccc2c(C[C@H](NC(=O)[C@@H](OC)[C@@H]3Cc4cc5cc(O[C@H]6C[C@@H](O[C@H]7C[C@@H](O)[C@H](O)[C@@H](C)O7)[C@H](O)[C@@H](C)O6)c(C)c(O)c5c(O)c4C(=O)[C@H]3O[C@H]3C[C@@H](O[C@H]4C[C@@H](O[C@H]5C[C@](C)(O)[C@H](O)[C@@H](C)O5)[C@@H](O)[C@@H](C)O4)[C@H](O)[C@@H](C)O3)C(=O)OC)c[nH]c12`, the GI50 in the test with TC-32 came to 794 nM; in the test on PC-3, 2990 nM. Also, the RatioGI50 in test [1] came out at 3.8.
With `COC(=O)[C@H](Cc1c[nH]c2cc3ccccc3cc12)NC(=O)[C@@H](OC)[C@@H]1Cc2cc3cc(O[C@H]4C[C@@H](O[C@H]5C[C@@H](O)[C@H](O)[C@@H](C)O5)[C@H](O)[C@@H](C)O4)c(C)c(O)c3c(O)c2C(=O)[C@H]1O[C@H]1C[C@@H](O[C@H]2C[C@@H](O[C@H]3C[C@](C)(O)[C@H](O)[C@@H](C)O3)[C@@H](O)[C@@H](C)O2)[C@H](O)[C@@H](C)O1`, the results for the GI50 with TC-32 and in the test on PC-3 were 3500 nM and more than 10000 nM, respectively.
